Assay results published in EPA's CvTdb concentration-time database.
Blank lines part the entries; values can stand above or below the molecule they belong to.

Columns and labels:
Rat [1] = assay: concentration in plasma after dosing; conditions: 3 h; dosed: Wyeth-14643; 1.0 mg/kg; oral; Male; Sprague-Dawley
Rat [2] = assay: concentration in heart after dosing; conditions: 1 h; dosed: Bis 2-Chloroethoxy Methane; 20 mg/kg; iv; Female; F344
Rat [3] = assay: concentration in heart after dosing; conditions: 10 min; dosed: Bis 2-Chloroethoxy Methane; 20 mg/kg; iv; Male; F344
Rat [4] = assay: concentration in plasma after dosing; conditions: 40 min; dosed: Bis 2-Chloroethoxy Methane; 20 mg/kg; iv; Female; F344
Rat [5] = assay: concentration in plasma after dosing; conditions: 4 h; dosed: Bis 2-Chloroethoxy Methane; 20 mg/kg; iv; Female; F344
Rat [6] = assay: concentration in liver after dosing; conditions: 3 h; dosed: Bis 2-Chloroethoxy Methane; 20 mg/kg; iv; Male; F344
Rat [7] = assay: concentration in heart after dosing; conditions: 20 min; dosed: Bis 2-Chloroethoxy Methane; 20 mg/kg; iv; Female; F344
Rat [8] = assay: concentration in plasma after dosing; conditions: 40 min; dosed: Bis 2-Chloroethoxy Methane; 20 mg/kg; iv; Female; F344; remark: listed apart in the source
Rat [9] = assay: concentration in plasma after dosing; conditions: 1 h; dosed: Bis 2-Chloroethoxy Methane; 20 mg/kg; iv; Female; F344
Rat [10] = assay: concentration in brain after dosing; conditions: 12 h; dosed: Fluorotelomer alcohol 8+2; 80 mg/kg; oral; Female; Harlan Sprague Dawley
Rat [11] = assay: concentration in plasma after dosing; conditions: dosed: Fluorotelomer alcohol 8+2, 40 mg/kg, iv, Male, F344
Rat [12] = assay: concentration in liver after dosing; conditions: 1 h; dosed: Fluorotelomer alcohol 8+2; 80 mg/kg; oral; Female; Harlan Sprague Dawley
Rat [13] = assay: concentration in liver after dosing; conditions: 1 h; dosed: Fluorotelomer alcohol 8+2; 24 mg/kg; oral; Male; Harlan Sprague Dawley
Rat [14] = assay: concentration in plasma after dosing; conditions: dosed: Fluorotelomer alcohol 8+2, 12 mg/kg, oral, Male, Harlan Sprague Dawley
Rat [15] = assay: concentration in plasma after dosing; conditions: dosed: Fluorotelomer alcohol 8+2, 40 mg/kg, iv, Female, Harlan Sprague-Dawley
Rat [16] = assay: concentration in plasma after dosing; conditions: dosed: Fluorotelomer alcohol 8+2, 12 mg/kg, oral, Male, Harlan Sprague Dawley; remark: listed apart in the source
Rat [17] = assay: concentration in plasma after dosing; conditions: 10 h; dosed: Di-n-butyl phthalate; 50 mg/kg; oral; Male; Sprague-Dawley
Rat [18] = assay: concentration in liver after dosing; conditions: 3360 h; dosed: Perfluorodecanoic acid; 10 mg/kg; oral; Male; Harlan Sprague Dawley
Rat [19] = assay: concentration in liver after dosing; conditions: 1 h; dosed: Perfluorodecanoic acid; 10 mg/kg; oral; Female; Harlan Sprague Dawley
Rat [20] = assay: concentration in liver after dosing; conditions: 864 h; dosed: Perfluorodecanoic acid; 10 mg/kg; oral; Female; Harlan Sprague Dawley
Rat [21] = assay: concentration in liver after dosing; conditions: 24 h; dosed: Perfluorodecanoic acid; 10 mg/kg; oral; Female; Harlan Sprague Dawley
Rat [22] = assay: concentration in plasma after dosing; conditions: 6 h; dosed: Primidone; 80 mg/kg; oral; Male; F344
Rat [23] = assay: concentration in plasma after dosing; conditions: 6 h; dosed: Primidone; 30 mg/kg; oral; Male; F344
Rat [24] = assay: concentration in plasma after dosing; conditions: 3 h; dosed: Primidone; 30 mg/kg; oral; Female; F344
Rat [25] = assay: concentration in plasma after dosing; conditions: 9 h; dosed: Primidone; 130 mg/kg; oral; Female; F344
Rat [26] = assay: concentration in plasma after dosing; conditions: 4 h; dosed: Thiodiglycolic Acid; 20 mg/kg; iv; Female; Harlan Sprague Dawley
Rat [27] = assay: concentration in plasma after dosing; conditions: 2 h; dosed: Thiodiglycolic Acid; 20 mg/kg; iv; Male; Harlan Sprague Dawley
Rat [28] = assay: concentration in thymus after dosing; conditions: 2 h; dosed: Thiodiglycolic Acid; 20 mg/kg; iv; Male; Harlan Sprague Dawley
Rat [29] = assay: concentration in heart after dosing; conditions: 10 min; dosed: Thiodiglycolic Acid; 20 mg/kg; iv; Female; Harlan Sprague Dawley
Rat [30] = assay: concentration in plasma after dosing; conditions: 3 h; dosed: Thiodiglycolic Acid; 20 mg/kg; iv; Female; Harlan Sprague Dawley
Rat [31] = assay: concentration in thymus after dosing; conditions: 2 h; dosed: Thiodiglycolic Acid; 20 mg/kg; iv; Male; Harlan Sprague Dawley; remark: listed apart in the source
Rat [32] = assay: concentration in liver after dosing; conditions: 2 h; dosed: Thiodiglycolic Acid; 20 mg/kg; iv; Female; Harlan Sprague Dawley
Rat [33] = assay: concentration in liver after dosing; conditions: 4 h; dosed: Thiodiglycolic Acid; 20 mg/kg; iv; Male; Harlan Sprague Dawley
Rat [34] = assay: concentration in thymus after dosing; conditions: 4 h; dosed: Thiodiglycolic Acid; 20 mg/kg; iv; Female; Harlan Sprague Dawley
Rat [35] = assay: concentration in thymus after dosing; conditions: 10 min; dosed: Thiodiglycolic Acid; 20 mg/kg; iv; Male; F344
human = assay: concentration in plasma after dosing; negative times count back from the end of exposure; conditions: dosed: trichloroethylene, 100 ppm, inhalation, duration: 4 hr, person
Summary of the method: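 Points were largely digitised from plot screenshots with WebPlotDigitizer or otherwise copied from tables, and they remain in the units each source reported. They come from published in vivo toxicokinetic studies and two structured collections. Sampling and analytical methods follow each source and were often not reported.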

- concentration in plasma (Rat [1]): 180 ng/mL
SMILES: Cc1cccc(Nc2cc(Cl)nc(SCC(=O)O)n2)c1C

SMILES: ClCCOCOCCCl [Bis 2-Chloroethoxy Methane]
- concentration in heart (Rat [2]): 1380 ng/g
- concentration in heart (Rat [3]): 13200 ng/g
- concentration in plasma (Rat [4]): 1720 ng/mL
- concentration in plasma (Rat [5]): 86.2 ng/mL
- concentration in liver (Rat [6]): 130 ng/g
- concentration in heart (Rat [7]): 6800 ng/g
- concentration in plasma (Rat [8]): 1410 ng/mL
- concentration in plasma (Rat [9]): 900 ng/mL

- concentration in brain (Rat [10]): 164 ng/g
- concentration in plasma (Rat [11]; 0.25 h): 12700 ng/mL
- concentration in plasma (Rat [11]; 6 h): 153 ng/mL
- concentration in liver (Rat [12]): 7790 ng/g
- concentration in liver (Rat [13]): 4650 ng/g
- concentration in plasma (Rat [14]; 0.5 h): 374 ng/mL
- concentration in plasma (Rat [14]; 9 h): 12.8 ng/mL
- concentration in plasma (Rat [15]; 1 h): 3650 ng/mL
- concentration in plasma (Rat [15]; 24 h): 26.8 ng/mL
- concentration in plasma (Rat [16]; 0.25 h): 183 ng/mL
- concentration in plasma (Rat [16]; 6 h): 27.9 ng/mL
SMILES: OCCC(F)(F)C(F)(F)C(F)(F)C(F)(F)C(F)(F)C(F)(F)C(F)(F)C(F)(F)F [Fluorotelomer alcohol 8+2]

SMILES: CCCCOC(=O)c1ccccc1C(=O)O [Mono-n-butyl phthalate]
- concentration in plasma (Rat [17]): 797 ng/mL

SMILES: O=C(O)C(F)(F)C(F)(F)C(F)(F)C(F)(F)C(F)(F)C(F)(F)C(F)(F)C(F)(F)C(F)(F)F [Perfluorodecanoic acid]
- concentration in liver (Rat [18]): 6930 ng/g
- concentration in liver (Rat [19]): 48000 ng/g
- concentration in liver (Rat [20]): 43600 ng/g
- concentration in liver (Rat [21]): 138000 ng/g

SMILES: CCC1(c2ccccc2)C(=O)NC(=O)NC1=O [Phenobarbital]
- concentration in plasma (Rat [22]): 5320 ng/mL
- concentration in plasma (Rat [23]): 3110 ng/mL
- concentration in plasma (Rat [24]): 640 ng/mL
- concentration in plasma (Rat [25]): 2440 ng/mL

SMILES: O=C(O)CSCC(=O)O [Thiodiglycolic Acid]
- concentration in plasma (Rat [26]): 360 ng/mL
- concentration in plasma (Rat [27]): 790 ng/mL
- concentration in thymus (Rat [28]): 2120 ng/g
- concentration in heart (Rat [29]): 9540 ng/g
- concentration in plasma (Rat [30]): 676 ng/mL
- concentration in thymus (Rat [31]): 2260 ng/g
- concentration in liver (Rat [32]): 25500 ng/g
- concentration in liver (Rat [33]): 70900 ng/g
- concentration in thymus (Rat [34]): 637 ng/g
- concentration in thymus (Rat [35]): 6960 ng/g

SMILES: O=C(O)C(Cl)Cl [dichloroacetic acid]
- concentration in plasma (human; 0 h): 12 ng/mL
- concentration in plasma (human; -2 h, during exposure): 8 ng/mL
- concentration in plasma (human; -3 h, during exposure): 6 ng/mL
